Screening data as filed in PubChem.
Many of the other results were omitted from the sample, so hits are more common in it than they were.
Calb FLC = C. albicans growth modulation with fluconazole | 300,000 compounds, 0.57% hits | AID 1979 | growth inhibition, % (test concentration not listed) | C. albicans CaCi-2 (fluconazole-resistant clinical isolate) + fluconazole, Alamar Blue growth, 48 h;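 active = growth inhibition above about 58% in most replicates, limit read from the data, passing the limit was not always enough; inconclusive = exactly half the replicates above a set limit; inactive = most replicates below a set limit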;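 also: all wells also contain fluconazole at 8 µg/ml as a sub-toxic cotreatment; 0% = median of DMSO wells and 100% = median of geldanamycin control wells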
L major viab = inhibitors of Leishmania major promastigote growth. Leishmania major promastigotes, resazurin fluorescence viability. inhibition, % at 10 µM. 200,000 compounds, 9% hits. AID 1063; in the data active = inhibition above about 50%;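 also: promastigotes grown with compound for 44 hours at 28 °C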
NALP1 inh = NALP1 inhibition; 280,000 compounds, 0.61% hits; inhibition, % at 10 µM; S. cerevisiae NALP1/ASC/caspase-1 growth, X-gal OD620, 72 h; AID 2071; in the data active = inhibition mostly above about 24%, no sharp cut-off; inactive = mostly below about 32%
PolyA inh = yeast polyadenylation inhibition; S. cerevisiae SKY197-pL101 polyadenylation reporter, beta-gal luminescence; efflux-impaired pdr1/pdr3 knockout yeast; score 100 = 6 SD above DMSO; activity score, % at 12 µM; 300,000 compounds, 0.02% hits;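 active = lowest replicate activity score at least 50, where 100 means six control SD above control mean; inconclusive = lowest score under 50 but half or more replicates reach 50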;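 also: yeast exposed to compound for 9 h at 30 °C; higher score means more reporter readthrough which indicates perturbed polyadenylation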
NALP3 yeast inh = blocks the NALP3 inflammasome reconstituted in yeast; Yeast reconstituted NLRP3/ASC/caspase-1, beta-gal luminescence, 24 h; inhibition, % at 10 µM; 330,000 compounds, 0.39% hits; AID 2825;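 active = inhibition of 50% or more; inactive = inhibition below 50%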;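 also: plate controls were induced DMSO wells for no effect and uninduced yeast grown without galactose for full effect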
T cruzi repl = T. cruzi replication inhibition; inhibition, % (concentration not given with the values); 300,000 compounds, 1.4% hits; T. cruzi beta-gal in NIH3T3, luminescence, 90 h;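 active = mean inhibition across valid replicates above about 55%, limit read from the data; inconclusive = mean below that limit but half or more replicates reach it; inactive = mean below it, under half of replicates reach it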;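 also: signal also drops with host cell toxicity which is not excluded here; 0% = plate median of DMSO wells and 100% = zero luminescence signal; higher percent means less beta-gal luminescence so fewer parasites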
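System: Mouse NIH/3T3 fibroblasts infected with β-gal-expressing T. cruzi Tulahuen C4 | Quantity: NIH/3T3 cells, 5,000 per well | Reagent: 5000 reporter trypomastigotes per well | Dosing: Compound pinned at 50 nL/well, DMSO | Schedule: 3 h host attachment, then at least 90 h co-culture | Detection: GalScreen luminescence, 60 min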
Lmaj promast 1uM = L. major promastigote growth inhibition, 1 uM repeat; shares compounds with L major viab; resazurin fluorescence, 48 h; inhibition, % at 1 µM; 1,100 compounds, 13% hits;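 active = inhibition above about 50% in both repeat tests, limit read from the data; inconclusive = one repeat under the set limit, the other over it; inactive = both repeats under the set limit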
An asterisk follows results filed as active; ? = inconclusive; . = no result given.

SMILES	Calb FLC	L major viab	NALP1 inh	PolyA inh	NALP3 yeast inh	T cruzi repl	Lmaj promast 1uM
CC(OC(=O)c1c2c(nc3ccccc13)/C(=C\c1ccc3c(c1)OCO3)CCC2)C(=O)Nc1ccc(S(N)(=O)=O)cc1 (stereo unspecified)	.	14	20	.	.	.	.
Fc1ccc(N2Cc3ccsc3C=N2)cc1	4	5	19	4	-5	-23	.
CCOC(=O)C(=Cc1cc(=O)c(OC)co1)C(=O)OCC	94*	100*	85*	-20	.	11	101*
CC(=O)/C=C/n1c(=S)oc2ccccc21	?	100*	66	-9	.	21	18
CCCC1NC(C(=O)O)Cc2c1[nH]c1ccccc21 (stereo unspecified)	2	.	3	6	11	-9	.
Clc1cc(Cl)c(Cl)c(Cl)c1Cl	.	.	.	.	-6	.	.
Brc1cccc(OCCN2CCOCC2)c1	1	.	16	-27	9	-10	.
O=C(NC1CCCC1)C(c1ccc(F)cc1)N(Cc1ccc(Cl)cc1)C(=O)CCl (stereo unspecified)	-8	99*	21	-1	-3	3	51*
O=C(Cc1cccs1)NCCCc1ccccc1	-15	-3	3	-3	4	-2	.
COc1ccccc1CNC(=O)c1ccc2c(=O)n(CCCN3CCCC3=O)c(=S)[nH]c2c1	5	-4	5	29	13	5	.
Cc1ccccc1Nc1cc2ccccc2c(=O)[nH]1	-20	53*	1	-12	-11	19	-10
O=C1CCCCC1C(O)c1ccc(Cl)cc1 (stereo unspecified)	8	.	-5	6	12	-11	.
CCOC(=O)COc1ccc(/C=C2/SC(=Nc3ccccc3)N(Cc3cccnc3)C2=O)cc1OC	6	60*	16	-5	12	-4	-8
N#CC(c1ccc(Cl)cc1)c1ccc2c(C(F)(F)F)cc(C(F)(F)F)nc2n1 (stereo unspecified)	4	100*	4	5	20	?	56*
CCCc1nc2c(=O)n(C)c(=O)nc-2n(C)n1	.	101*	-4	.	.	.	94*
COc1ccc(NC(=O)CCNC(=O)c2ccccc2Cl)cc1OC	.	.	18	-14	17	-14	.
CCOc1ncccc1C(=O)N1CCN(S(=O)(=O)c2ccc3c(c2)OCCO3)CC1	.	.	.	.	-3	.	.
COc1ccccc1CN=c1c([N+](=O)[O-])nn(-c2ccc3c(c2)OCCO3)n1O	19	98*	-33	-8	22	49	14
CCc1ccc(NC(=S)Nc2cccc3cnccc23)cc1	18	2	13	-7	-5	4	.
CC(=O)CS(=O)(=O)c1ccc(Oc2ccc(S(=O)(=O)CC(C)=O)cc2)cc1	-4	-4	2	5	21	-12	.
CCOC(=O)C1=C(C)Nc2[nH]c(=O)[nH]c(=O)c2C1c1cccs1 (stereo unspecified)	-3	-7	16	-14	1	-12	.
COc1ccc(-n2cc(-c3ccc(OC(F)F)cc3)[n+]3c2CCCCC3)cc1	-23	99*	7	11	11	59*	-12
COCCNC(=S)NC12CC3CC(CC(C3)C1)C2	-13	53*	12	-13	17	-23	0
Clc1ccc(-c2nnc(Sc3nc4ccccc4o3)c3ccccc23)cc1	26	90*	11	0	24	2	7
O=C1c2ccccc2C(=O)C12Cc1ccccc1N1CCN(c3ccccc3)CC12 (stereo unspecified)	-8	65*	3	-10	.	46	67*
SMILES	Calb FLC	L major viab	NALP1 inh	PolyA inh	NALP3 yeast inh	T cruzi repl	Lmaj promast 1uM
O=C(CSc1n[nH]c(-c2ccncc2)n1)Nc1ccc(Cl)c(Cl)c1	1	.	27	0	17	-8	.
Cc1ccc(-c2[nH]nc(N)c2N=Nc2ccccc2C)cc1	47	100*	0	-5	29	-5	-19
CC(C)C1CC(CCNCc2ccc3c(c2)OCO3)(c2ccccc2)CCO1 (stereo unspecified)	-8	.	.	25	14	30	.
Brc1cccc(-c2nnc3sc(CNCc4ccco4)cn23)c1	-1	4	6	-4	17	5	.
CCOc1cc(C#N)ccc1OCC(=O)NNC(=O)CC1CCS(=O)(=O)C1 (stereo unspecified)	.	.	.	.	-3	.	.
Cc1ccc([N+](=O)[O-])cc1-c1ccc(/C=N/NC(=O)c2cc3c(ccc4ccccc43)o2)o1	1	100*	-6	-1	23	28	15
